Measured values taken from ChEMBL document CHEMBL1139764, “Design, synthesis, and structure-activity relationship studies of new phenolic DNA gyrase inhibitors” (2007).
Converted amounts (≈) assume the structure as drawn. One block for each molecule: values may come before it.

Experiments:
Escherichia coli = experiment: Inhibition of Escherichia coli D110 DNA gyrase after 30 mins by supercoiling assay
Staphylococcus aureus [1] = experiment: Antibacterial activity against novobiocin R144I-resistant Staphylococcus aureus ATCC 25923 by agar dilution method; format: functional
In short: (§1)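 MIC read as lowest inhibitory level in twofold serial dilutions in Müller–Hinton agar; each spot inoculated with 10^4 CFU.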

Enterococcus faecium = experiment: Antibacterial activity against ampicillin, trimethoprim and vancomycin-resistant Enterococcus faecium vanA E23-8 by twofold agar dilution method; format: functional; in short: as §1
Staphylococcus aureus [2] = experiment: Antibacterial activity against Staphylococcus aureus ATCC 25923 by twofold agar dilution method; format: functional; in short: as §1
Staphylococcus aureus [3] = experiment: Antibacterial activity against Staphylococcus aureus Smith by twofold agar dilution method; format: functional; in short: as §1
Staphylococcus aureus [4] = experiment: Antibacterial activity against methicillin and quinolones-resistant Staphylococcus aureus Smith QR54 by twofold agar dilution method; format: functional; in short: as §1
[5] = test system: Staphylococcus epidermidis; experiment: Antibacterial activity against Staphylococcus epidermidis ATCC 14990 by twofold agar dilution method; format: functional
In short: (§2)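 Twofold serial dilutions in Müller–Hinton agar with an inoculum of 10^4 CFU per spot. The read-out is the minimal inhibitory concentration (MIC).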

Staphylococcus aureus [6] = experiment: Antibacterial activity against erythromycin, methicillin and trimethoprim-resistant Staphylococcus aureus Smith 744 by twofold agar dilution method; format: functional; in short: as §1
Streptococcus pyogenes = experiment: Antibacterial activity against Streptococcus pyogenes beta-15 by agar dilution method; format: functional; in short: as §2

SMILES: NS(=O)(=O)c1ccc(NCc2cc(Cl)ccc2O)cc1
- Activity (Escherichia coli): 63 µg/mL

SMILES: Oc1ccc(Cl)cc1CNc1cc(Cl)cc(Cl)c1
- Activity (Escherichia coli): 4 µg/mL

SMILES: COc1ccc2c(c1)[C@@H](O)C[C@@H]1c3c(O)cc(OC)c(C)c3C(=O)N21
- MIC (Staphylococcus aureus [1]): 16 µg/mL (≈ 46.9 µM)
- MIC (Enterococcus faecium): > 32 µg/mL
- MIC (Staphylococcus aureus [2]): > 32 µg/mL
- MIC (Staphylococcus aureus [3]): 32 µg/mL (≈ 93.7 µM)
- MIC (Staphylococcus aureus [4]): 16 µg/mL (≈ 46.9 µM)
- MIC [5]: 32 µg/mL (≈ 93.7 µM)
- Activity (Escherichia coli): 0.5 µg/mL
- MIC (Staphylococcus aureus [6]): > 32 µg/mL
- MIC (Streptococcus pyogenes): > 32 µg/mL

SMILES: Oc1c(Cl)cc(Cl)cc1CNc1ccc(Cl)cc1
- Activity (Escherichia coli): 16 µg/mL

SMILES: COc1cc(O)c2c(c1C)C(=O)N1c3cccnc3COC21 (stereo not drawn)
- MIC (Staphylococcus aureus [1]): 0.5 µg/mL (≈ 1.68 µM)
- MIC (Enterococcus faecium): > 32 µg/mL
- MIC (Staphylococcus aureus [2]): 1 µg/mL (≈ 3.35 µM)
- MIC (Staphylococcus aureus [3]): 1 µg/mL (≈ 3.35 µM)
- MIC (Staphylococcus aureus [4]): 1 µg/mL (≈ 3.35 µM)
- MIC [5]: 0.5 µg/mL (≈ 1.68 µM)
- Activity (Escherichia coli): 0.13 µg/mL
- MIC (Staphylococcus aureus [6]): 2 µg/mL (≈ 6.7 µM)
- MIC (Streptococcus pyogenes): 32 µg/mL (≈ 107 µM)

SMILES: COc1cc(O)c2c(c1Br)C(=O)N1c3ccc(C)cc3COC21 (stereo not drawn)
- MIC (Staphylococcus aureus [1]): 4 µg/mL (≈ 10.6 µM)
- MIC (Enterococcus faecium): > 32 µg/mL
- MIC (Staphylococcus aureus [2]): 8 µg/mL (≈ 21.3 µM)
- MIC (Staphylococcus aureus [3]): 8 µg/mL (≈ 21.3 µM)
- MIC (Staphylococcus aureus [4]): 8 µg/mL (≈ 21.3 µM)
- MIC [5]: 2 µg/mL (≈ 5.32 µM)
- Activity (Escherichia coli): 0.25 µg/mL
- MIC (Staphylococcus aureus [6]): 8 µg/mL (≈ 21.3 µM)
- MIC (Streptococcus pyogenes): 16 µg/mL (≈ 42.5 µM)

SMILES: Oc1cccc(CNc2ccc(Cl)cc2)c1O
- Activity (Escherichia coli): 16 µg/mL

SMILES: Oc1ccc(Br)cc1CNc1ccc(Cl)cc1
- Activity (Escherichia coli): 16 µg/mL

SMILES: COc1cc(O)c2c(c1C)C(=O)N1c3ccc(C)cc3COC21 (stereo not drawn)
- MIC (Staphylococcus aureus [1]): 16 µg/mL (≈ 51.4 µM)
- MIC (Enterococcus faecium): > 32 µg/mL
- MIC (Staphylococcus aureus [2]): 32 µg/mL (≈ 103 µM)
- MIC (Staphylococcus aureus [3]): 16 µg/mL (≈ 51.4 µM)
- MIC (Staphylococcus aureus [4]): 16 µg/mL (≈ 51.4 µM)
- MIC [5]: 2 µg/mL (≈ 6.42 µM)
- Activity (Escherichia coli): 0.25 µg/mL
- MIC (Staphylococcus aureus [6]): 32 µg/mL (≈ 103 µM)
- MIC (Streptococcus pyogenes): > 32 µg/mL

SMILES: N#Cc1ccc(NCc2cc(Cl)ccc2O)cc1
- Activity (Escherichia coli): 2 µg/mL

Further lines, results first:

- Activity (Escherichia coli): > 63 µg/mL
SMILES: COc1ccc(N2C(=O)c3c(C)c(OC)cc(O)c3C2CC(C)=O)cc1 (stereo not drawn)

- Activity (Escherichia coli): 0.5 µg/mL
SMILES: COc1cc(O)c2c(c1C)C(=O)N(c1cnc3ccccc3c1)C2

- Activity (Escherichia coli): 31 µg/mL
SMILES: COc1ccc(N2C(=O)c3c(C)c(OC)cc(O)c3C2CC=O)cc1 (stereo not drawn)

- Activity (Escherichia coli): > 63 µg/mL
SMILES: COc1ccc(N2C(=O)c3c(C)c(OC)cc(O)c3C2c2ccc(CS)o2)cc1 (stereo not drawn)

- Activity (Escherichia coli): 4 µg/mL
SMILES: COc1ccc(N2C(=O)c3c(C)c(OC)cc(O)c3C2Sc2ncc[nH]2)cc1 (stereo not drawn)

- Activity (Escherichia coli): 16 µg/mL
SMILES: COc1ccc(N2C(=O)c3c(C)c(OC)cc(O)c3C2OC)cc1 (stereo not drawn)

- Activity (Escherichia coli): 2 µg/mL
SMILES: COc1cc(O)c2c(c1C)C(=O)N(c1cccc(N)c1)C2

- Activity (Escherichia coli): 16 µg/mL
SMILES: Oc1ccc(CNc2ccc(Cl)cc2)c(O)c1

- Activity (Escherichia coli): 4 µg/mL
SMILES: COc1ccc(N2C(=O)c3c(C)c(OC)cc(O)c3C2CCO)cc1 (stereo not drawn)

- Activity (Escherichia coli): 2 µg/mL
SMILES: COC(=O)c1c(C)c(OC)cc(O)c1CNc1ccc(Cl)c(Cl)c1

- Activity (Escherichia coli): 1 µg/mL
SMILES: COc1cc(O)c2c(c1C)C(=O)N(c1ccc3[nH]ncc3c1)C2

- Activity (Escherichia coli): > 63 µg/mL
SMILES: COc1ccc(N2C(=O)c3c(C)c(OC)cc(O)c3C2c2[nH]c3ccccc3c2C)cc1 (stereo not drawn)

- Activity (Escherichia coli): 16 µg/mL
SMILES: COC(=O)c1c(C)c(OC)cc(O)c1CNc1ccc(Cl)cc1

- Activity (Escherichia coli): 63 µg/mL
SMILES: COc1ccc(N2C(=O)c3c(C)c(OC)cc(O)c3C2C(Cl)C(C)=O)cc1 (stereo not drawn)

- Activity (Escherichia coli): 0.5 µg/mL
SMILES: COC(=O)CCSC1c2c(O)cc(OC)c(C)c2C(=O)N1c1ccc(OC)cc1 (stereo not drawn)

- Activity (Escherichia coli): > 63 µg/mL
SMILES: COc1ccc(N2C(=O)c3c(C)c(OC)cc(O)c3C2c2ccc(C)o2)cc1 (stereo not drawn)
